Among the data in ChEMBL document CHEMBL1221286, “Development of methotrexate proline prodrug to overcome resistance by MDA-MB-231 cells” (Bioorg Med Chem Lett, 2010) are EC50, Activity and Stability values, retold here.

By EC50 is commonly meant the midpoint of the concentration-response curve.

One data set deals with MCF7. Description: Cytotoxicity against human MCF7 cells assessed as cell viability by XTT assay. It is filed as functional, cell-based. Summed up:
(§1)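 Cells were seeded at 5 × 10^4 per well and grown 48 h at 37 °C, 5% CO2, before medium renewal. Drugs were added at a range of concentrations for 24 h. XTT was added for 4 h, then absorbance read at 490 nm against medium-only controls. Viability was plotted versus concentration to estimate EC50 (mean ± SD, n = 3).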
(Formazan colour is commonly taken as a measure of viable cells.)

A further data set concerns MDA-MB-231. Description: Cytotoxicity against human MDA-MB-231 cells assessed as cell viability by XTT assay. It is filed as functional, cell-based. In outline: as §1
The subject of the next data set is Caco-2. Kind of data set: Cytotoxicity against human Caco-2 cells assessed as cell viability by XTT assay. It is filed as functional, cell-based. In outline:
as §1

The species entered for data set [1] is Sus scrofa. Description: Activity of pig kidney prolidase measured per gram of protein. Summed up: (§2)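 Pro-MTX (1 mM) hydrolysed by porcine kidney prolidase at 40 °C. Enzyme was first activated 30 min at 40 °C in 50 mM Tris–HCl (pH 8.0) with 200 mM MnCl2 and 30 mM glutathione. Samples were taken at 15 min, 30 min and 1 h and quenched with equal volume 10% TFA. Released proline was assayed colorimetrically (Chinard's reagent, 90 °C 10 min, A495). Inhibitor runs added Cbz-Pro equimolar to substrate.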

A short description of data set [2]: Chemical stability of the compound in phosphate buffer saline of pH 7.4. It is filed as physicochemical.
Data set [3] concerns the target T1, Xaa-Pro dipeptidase (Homo sapiens) (UniProt P12955).
T1 sequence (whole entry): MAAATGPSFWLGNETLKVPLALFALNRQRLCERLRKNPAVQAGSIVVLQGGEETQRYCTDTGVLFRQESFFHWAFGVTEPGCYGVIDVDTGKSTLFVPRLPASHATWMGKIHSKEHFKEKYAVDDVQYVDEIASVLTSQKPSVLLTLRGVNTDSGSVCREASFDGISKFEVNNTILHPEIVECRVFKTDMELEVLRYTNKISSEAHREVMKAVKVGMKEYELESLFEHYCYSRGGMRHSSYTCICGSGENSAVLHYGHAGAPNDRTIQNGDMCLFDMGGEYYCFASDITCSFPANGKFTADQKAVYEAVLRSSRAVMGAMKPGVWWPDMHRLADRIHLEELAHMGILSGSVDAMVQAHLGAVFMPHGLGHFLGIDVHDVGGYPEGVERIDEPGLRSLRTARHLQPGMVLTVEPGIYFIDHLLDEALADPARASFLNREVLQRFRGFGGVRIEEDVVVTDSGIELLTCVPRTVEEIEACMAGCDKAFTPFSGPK
Kind of data set: Activity of prolidase in human Caco-2 cells measured per gram of protein in presence of Cbz-pro. It is filed as cell-based. Summed up:
(§3)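 Cells were grown to 90% confluence, trypsinized, PBS-washed, and lysed in 1% Triton X-100/PBS. Lysate was spun 18,000 rpm, 30 min, 4 °C. Supernatant was activated 2 h at 37 °C with Tris–HCl/200 mM MnCl2/30 mM glutathione. 1 mM Pro-MTX was then added at 37 °C, sampled at 15, 30 and 60 min, and TFA-quenched. Proline was read colorimetrically; specific activity is per µg protein. Cbz-Pro inhibitor was equimolar.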

The target in data set [4] is T1, Xaa-Pro dipeptidase (Homo sapiens). Kind of data set: Activity of prolidase in human Caco-2 cells measured per gram of protein. It is filed as cell-based. Summed up: as §3
Data set [5] is filed under the species Sus scrofa. Description: Activity of pig kidney prolidase measured per gram of protein in presence of Cbz-pro. Summed up:
as §2

The target in data set [6] is T1, Xaa-Pro dipeptidase (Homo sapiens). Kind of data set: Activity of prolidase in human HeLa cells measured per gram of protein. It is filed as cell-based. Summed up: as §3
The target is the same in data set [7]. Description: Activity of prolidase in human HeLa cells measured per gram of protein in presence of Cbz-pro. It is filed as cell-based. In outline:
as §3

As for `CN(Cc1cnc2nc(N)nc(N)c2n1)c1ccc(C(=O)N[C@@H](CCC(=O)O)C(=O)O)cc1` [METHOTREXATE], the 50% effective concentration (EC50) came out at 0.9 µM in the data set on MCF7, 80 µM with MDA-MB-231 and 1.1 µM in the data set on Caco-2.

With `CN(Cc1cnc2nc(N)nc(N)c2n1)c1ccc(C(=O)N[C@H](CCC(=O)O)C(=O)N2CCC[C@@H]2C(=O)O)cc1`, the figures for the EC50 with MCF7, in the data set with MDA-MB-231 and with Caco-2 were 5.2 µM, 11 µM and 5.6 µM, respectively. The Activity in the data set filed under Sus scrofa [1] was found to be 19 pmol/min; in data set [3], 0.28 pmol/min; in data set [4], 0.42 pmol/min; in the data set filed under Sus scrofa [5], 8.15 pmol/min; in data set [6], 0.35 pmol/min; in data set [7], 0.19 pmol/min. Besides, in data set [2], the Stability entry is “Stable”.
